The structures appear in SMILES notation. Several values for one entry are separate records, joined by “and”; a condition that tells them apart may be missing. Equal values may be shown once.

T2 sequence (P11712 whole entry): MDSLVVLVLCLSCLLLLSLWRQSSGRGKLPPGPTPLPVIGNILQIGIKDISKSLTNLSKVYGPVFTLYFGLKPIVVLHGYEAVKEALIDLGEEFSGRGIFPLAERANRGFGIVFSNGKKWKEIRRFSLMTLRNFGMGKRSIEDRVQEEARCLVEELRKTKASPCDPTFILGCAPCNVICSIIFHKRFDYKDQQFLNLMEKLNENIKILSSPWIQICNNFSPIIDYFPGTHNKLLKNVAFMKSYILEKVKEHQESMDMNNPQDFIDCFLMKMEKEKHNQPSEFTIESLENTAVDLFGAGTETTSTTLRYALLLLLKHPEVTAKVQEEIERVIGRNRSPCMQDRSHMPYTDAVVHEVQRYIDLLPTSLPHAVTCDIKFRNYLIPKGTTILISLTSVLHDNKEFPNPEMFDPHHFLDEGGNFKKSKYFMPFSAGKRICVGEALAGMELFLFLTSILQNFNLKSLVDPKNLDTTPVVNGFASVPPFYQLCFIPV
T1 sequence (P11712 whole entry): as above

The first data set addresses T1, CYP2C9 (Homo sapiens, UniProt P11712). The data set can be described thus: Inhibition of human CYP2C9 assessed as (S)-Flurbiprofen hydroxylation at 100 uM. Type of data set: ADME. The settings on record: probe (S)-flurbiprofen. The procedure, abridged: (§1)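 Reconstituted CYP2C9 (5 pmol) in 0.2 mL incubations with 20 μM (S)-flurbiprofen held constant, 50 mM potassium phosphate pH 7.4, 37 °C for 20 min. Test compounds diluted in DMSO (1% final in all reactions, controls included), screened on a log scale from 0.001–1000 μM depending on solubility. 4′-OH flurbiprofen formation measured after quench. Triplicate reactions.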
For `O=C(c1ccc(F)cc1)c1cnc2sccn12`, the inhibition at 100 µM was 50%.
The same measure, in the same setting: then `CN1C(=O)N(c2ccc(Cl)c(Cl)c2)C(=N)C1=S`, with 50%.

The next data set concerns the target T2, Cytochrome P450 2C9 (Homo sapiens, UniProt P11712). In words: Activation of human CYP2C9 assessed as (S)-Flurbiprofen hydroxylation. Set-up: concentration or dose not given beside the values.
Conditions: not given
Regarding `Nc1ccc(S(=O)(=O)c2ccc([N+](=O)[O-])cc2)cc1`, the activity is -10.6%.
Still for that read-out and setting: as for `O=C(O)c1ccc(S(=O)(=O)c2ccc(C(=O)O)cc2)cc1`, the figure is -5%; as for `c1ccc2c(c1)sc1ccccc12` [DIBENZOTHIOPHENE], -10.6%.
Same read-out and setting: as for `Cc1cc(C)nc(NS(=O)(=O)c2ccc(N)cc2)n1` [SULFAMETHAZINE], the figure is -18.8%.
In the case of `Nc1ccc(S(=O)(=O)Nc2ncccn2)cc1` [SULFADIAZINE], the activity is on record as -17.1%.
Same read-out and setting: as for `COc1ccc(S(=O)(=O)c2ccc(OC)cc2)cc1`, the figure is -25%.

In the next data set the target is T2, Cytochrome P450 2C9. In words: (§2) Activation of human CYP2C9 assessed as (S)-Flurbiprofen hydroxylation. Format: ADME.
Conditions: not given
Also noted: concentration or dose not given beside the values. The method in brief:
as §1
For `Nc1ccc(S(=O)(=O)c2ccc(N)cc2)cc1` [DAPSONE], the activity is 95% and 64.1%.

The next data set concerns the target T1, CYP2C9. The description is as §2. Particulars: probe (S)-flurbiprofen. Also noted: concentration or dose not given beside the values. Format: ADME. The method in brief:
as §1
With `Cc1ccc(S(=O)(=O)c2ccc(C)cc2)cc1`, the activity amounted to 50.6%.
On the same count and under the same terms, as for `Cn1c(=O)[nH]c(=O)c2ncn(CC(=O)c3ccc(F)cc3)c21`, the figure is 7.7%; as for `[O-][S+](c1ccccc1)c1ccccc1`, 3.5%.
On the same count and under the same terms, as for `O=S(=O)(c1ccccc1)c1ccccc1` [(PHENYLSULFONYL)BENZENE], the figure is 40%.
On the same count and under the same terms, then `O=S(=O)(c1ccc(O)cc1)c1ccc(O)cc1`, with 95%.
As for `NCC(=O)Nc1ccc2ccccc2c1`, the activity turned out to be 4.4%.
On the same count and under the same terms, then `Cc1ccc([C@@H]2NC(=O)c3ccccc3N2)cc1`, with 6.6%.
The same measure, in the same setting: as for `Cc1cccc(C(=O)[C@@H](O)c2cccc(C)n2)n1`, the figure is 46%; as for `CC(=O)Oc1ccc(S(=O)(=O)c2ccc(OC(C)=O)cc2)cc1`, 8%.
The same measure, in the same setting: as for `Cn1c(=O)c2c(ncn2CN2CCCC2)n(C)c1=O`, the figure is 3%.

Another data set has as its target T1, CYP2C9. In words: Inhibition of human CYP2C9 assessed as (S)-Flurbiprofen hydroxylation at 1 uM. Format: ADME. The settings on record: probe (S)-flurbiprofen. The procedure, abridged:
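Reconstituted CYP2C9 (5 pmol) in 0.2 mL incubations with 20 μM (S)-flurbiprofen held constant, in 50 mM potassium phosphate pH 7.4. Run at 37 °C for 20 min, then quenched, and 4′-OH flurbiprofen formation measured. Test compounds were dosed from DMSO on a log scale, with 1% DMSO final in all reactions, in triplicate. Activity is reported as % change versus control.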
For the compound `Nc1cc(N)c(N)cc1N`, the inhibition at 1 µM worked out at 50%.
